# KCNQ1 inh – human KCNQ1 channel inhibition | actives 1.3% (n = 310,000) | CHO-K1 KCNQ1, FluxOR thallium flux fluorescence; stronger effect = higher value | P51787 | B-score at 10 µM | AID 2642;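 active = compounds whose thallium flux B-score, printed positive for inhibition, exceeds three library SD while starting fluorescence stays within three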;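 also: channel opened by potassium depolarization with thallium stimulus after 20 min compound exposure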
# KCC2 mod – modulates chloride dependent transport by human KCC2 | Q9H2X9 | KCC2 cells, thallium flux FluoZin-2 fluorescence | B-score of Tl+ flux slope (higher = more flux/activation; lower = inhibition) at 10 µM | actives 2.2% (n = 190,000) | AID 1456;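 active = thallium flux slope and its plate-corrected score both differing from the plate sample mean at a set confidence after two filtering rounds, in either direction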;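 also: slope of fluorescence scaled to starting intensity during 10 to 20 s after thallium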
# KCNK9 inh – human KCNK9 channel inhibition; Q9NPC2; HEK293 KCNK9, FluxOR thallium flux fluorescence; stronger effect = lower value; B-score at 10 µM; actives 1.2% (n = 310,000);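 active = ratio B-score over 3 SD below the library mean, with starting fluorescence within 5 SD of its mean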;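 also: negative B-score means less thallium flux so channel inhibition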
# KCNQ1 act – potentiators or activators of human KCNQ1 potassium channel | P51787 | AID 2648 | CHO-K1 KCNQ1, thallium flux FluxOR fluorescence; stronger effect = higher value | actives 0.35% (n = 310,000) | B-score at 10 µM;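 active = fluorescence ratio B-score, a plate-corrected score, at least three library SD, with initial intensity B-score within 5 SD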
#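 System: Stable KCNQ1 CHO-K1 line | Incubation: 90 min dye loading and 20 min compound exposure, both at room temperature | Measure: Ratio B score | Medium: Assay buffer for compound exposure, DMSO matched across wells | Compound dosing: Single-concentration screen | Probe or stimulus: K+/Tl+ depolarizing stimulus | Measured by: Kinetic FluxOR fluorescence, 10 s baseline plus 110 s post-stimulus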
# hERG protect – shields human hERG channel from block by proarrhythmic agents | Q12809 | CHO-hERG, FluxOR thallium flux, dofetilide IC70 present | activation (rescue from dofetilide block), less the hit threshold, % at 10 µM | actives 0.51% (n = 310,000) | AID 1511;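 active = activation above the mean of controls blocked by dofetilide plus 5 SD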;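 also: thallium influx through hERG after potassium depolarization seen as dye fluorescence rise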
# KCNK3 inh – human KCNK3 channel inhibition, primary screen. CHO-KCNK3 thallium flux, FluxOR fluorescence; stronger effect = lower value. actives 0.84% (n = 340,000). O14649. B-score at 10 µM;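 active = B-score under library mean minus 4 SD, starting fluorescence ratio at most library mean plus 5 SD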;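 also: more negative B-score means stronger inhibition of thallium flux through KCNK3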
# KCNK9 inh conf – human KCNK9 inhibitor confirmation. shares compounds with KCNK9 inh. AID 492992. HEK293 KCNK9 cells, FluxOR thallium flux fluorescence. inhibition, % at 10 µM. actives 43% (n = 4,900);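 active = thallium signal inhibited by more than 5 SD of the compound-free buffer control wells, on both duplicate plates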;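 also: 0% = assay buffer control wells without compound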
# Kir21 sel – tests whether KCNK9 modulators also affect mouse Kir2.1; shares compounds with KCNK9 inh; Kir2.1 cells, FluxOR thallium flux fluorescence; inhibition, % at 10 µM; actives 4% (n = 4,900);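 active = thallium signal drop more than 5 SD beyond the mean of the no-compound control wells, seen in both duplicate plates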;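 also: signal is fluorescence rise after thallium addition divided by baseline fluorescence; plate controls were assay buffer only for no effect and full block by chlorpromazine control for full effect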
# KCNK9 uninduced – non-induced cell nonspecific activity of KCNK9 modulators; shares compounds with KCNK9 inh; AID 492997; actives 40% (n = 4,900); non-induced KCNK9-HEK293, FluxOR thallium flux; inhibition, % at 10 µM;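 active = thallium signal drop beyond 5 SD of the untreated control mean, on both duplicate plates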;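 also: plate controls were buffer only IC0 wells for no effect and SID17386958 at its maximal inhibitory level for full effect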
# * = called active by the depositor; i = inactive; . = not tested or not shown; ! = not confirmed by another sample. A selection: hits, their analogues and other compounds. The true share with any hit is near 4.1%.
SMILES,KCNQ1 inh,KCC2 mod,KCNK9 inh,KCNQ1 act,hERG protect,KCNK3 inh,KCNK9 inh conf,Kir21 sel,KCNK9 uninduced
O=C(Cn1cc(C(=O)c2cccs2)c2ccccc21)NC1CCCCC1,i,0.0068,-12*,i,-8.8,i,53.5%*,i,28.0%*
COC(=O)c1ccc(CN2CCN(C3CCCCC3)C(CCO)C2)cc1 (stereo not drawn),i,.,i,i,-14.0,i,.,.,.
C/C(=N\NC(=O)c1ccc(COc2ccccc2)cc1)c1ccncc1,i,-0.0709,i,i,-12.2,i,.,.,.
CCOc1ccc(CN2CCN(Cc3cc4ccccc4[nH]3)CC2CCO)cc1 (stereo not drawn),i,0.0746,i,i,-6.6,i,.,.,.
COc1cccc([C@@H]2Oc3ccc(OC)cc3C(=O)[C@H]2OC(=O)N[C@H](C)C2CCCCC2)c1,i,0.235,-8.72*,i,-5.7,.,49.0%*,i,42.5%*
Cc1cccc(N2CCN(S(=O)(=O)c3c(C(=O)N4CCCCC4)c(C)n(C)c3C)CC2)c1C,i,.,i,i,-23.1,i,.,.,.
COc1ccc(C(=O)Nc2ccc(C)cn2)cc1S(=O)(=O)N1CCCc2ccccc21,i,.,i,i,-15.9,i,.,.,.
Cc1nc(Cl)c(C#N)cc1-c1ccccc1,i,-0.528,i,i,-3.8,i,.,.,.
O=c1c2c3c(sc2n(CCN2CCCCC2)c(=O)n1Cc1ccco1)CCCCC3,i,.,i,i,-14.3,i,i,i,i
O=C(NCc1ccco1)c1cc(NS(=O)(=O)c2cccc([N+](=O)[O-])c2)ccc1O,i,-0.291,i,i,-11.3,i,i,i,i
Cn1cc(/C=C2\SC(=S)N(NC(=O)c3cccc(Cl)c3)C2=O)c2ccccc21,.,-3.04,.,.,.,i,.,.,.
CN(C)CCCN(C(=O)c1ccc(C(=O)c2ccccc2)cc1)c1nc2c(F)cccc2s1,i,.,i,i,-16.1,i,i,i,i
COc1ccccc1-c1nc2c3ccccc3nc(=S)n2[nH]1,i,.,i,i,-8.9,i,.,.,.
Cc1nn(S(=O)(=O)c2ccc(Cl)cc2)c(C)c1Sc1ccc([N+](=O)[O-])cc1,i,-0.471,i,i,-22.8,i,.,.,.
CCCC(C)c1nnc(NC(=O)CCS(=O)(=O)c2ccccc2)s1 (stereo not drawn),i,.,i,i,-5.1,i,i,i,i
O=C(Nc1ccccc1NS(=O)(=O)c1ccc(F)cc1)C1CCCC1,i,-0.689,i,i,-5.0,i,.,.,.
COc1c(C)cc(C(=O)C2CCCN(C(=O)c3cccc(F)c3)C2)cc1C (stereo not drawn),i,-0.165,i,i,-7.1,i,i,i,i
O=C(c1cc2ccccc2o1)N(C1CC1)C1(C(=O)Nc2ccccc2)CCCC1,i,0.138,i,i,-4.7,i,.,.,.
CCOc1cc(C=O)ccc1OCCSc1ccc(Cl)cc1,i,.,i,i,-7.8,i,.,.,.
CC(C)CCOc1ccc(C2(C)NC(=O)N(CN3CCOCC3)C2=O)cc1 (stereo not drawn),i,0.638,i,i,-4.2,i,.,.,.
O=C(O)CN1C(=O)/C(=C\c2cccc(OCc3ccc(Cl)cc3Cl)c2)SC1=S,i,.,i,i,-1.5,i,i,i,i
CC1(c2nnc(-c3cccc(Cl)c3)o2)CC(c2c(Cl)cccc2Cl)=NO1 (stereo not drawn),i,.,-10.4*,i,-24.0,i,58.0%*,i,29.0%*
COc1ccc(/C=N/NC(=O)c2nc(-c3ccccc3)cc(-c3ccccc3)n2)cc1O,i,-0.53,-10.9*,i,-12.4,i,68.0%*,i,i
COc1ccc(/C=N/NC(=O)c2ccc(-c3ccccc3)cc2)cc1O,i,-0.617,i,i,-1.5,i,.,.,.
OC(COC(c1ccc(Cl)cc1)c1ccc(Cl)cc1)CN1CCN(c2ccccn2)CC1 (stereo not drawn),i,0.815,i,i,-34.1,i,i,i,i
SMILES,KCNQ1 inh,KCC2 mod,KCNK9 inh,KCNQ1 act,hERG protect,KCNK3 inh,KCNK9 inh conf,Kir21 sel,KCNK9 uninduced
O=C(NCc1ccco1)C12CC3CC(CC(C3)C1)C2,i,-0.833,i,i,0.0,i,.,.,.
CCOc1cc(CN2CCCC(C(=O)c3cccc(C(F)(F)F)c3)C2)ccc1O (stereo not drawn),i,-0.0369,i,i,-20.1,i,i,i,i
CCOc1ccc2nc(N(CCN(C)C)C(=O)c3cc4ccccc4cc3OC)sc2c1,i,.,i,i,-18.5,i,.,.,.
O=C(CN1CCN(C(=O)c2cccc(S(=O)(=O)N3CCCC3)c2)CC1)Nc1cccc(F)c1,.,.,.,.,.,i,.,.,.
N#Cc1ccc(-c2cccnc2)nc1SCc1ccc(Cl)cc1Cl,i,0.517,-13*,i,-3.7,i,46.0%*,i,37.5%*
CCCC(=O)Nc1ccc(C(=O)NCCc2ccc(F)cc2)cc1,i,-0.766,i,i,-2.6,i,.,.,.
CCCCOC(=O)c1ccc(NC(=O)c2cc(Cl)c(Cl)cc2C(=O)O)cc1,i,-0.256,i,i,-5.3,i,.,.,.
Brc1cccc(OCCOCCn2ccnc2)c1,i,-2.27,i,i,-3.0,i,.,.,.
O=C1NC(=O)C(Nc2cccc3ccccc23)S1 (stereo not drawn),i,0.00522,i,i,-3.4,i,.,.,.
C/C=C(\C)c1nnc(NC(=O)c2ccco2)s1,i,0.467,i,i,-7.3,i,.,.,.
Cc1ccc(Cl)cc1N1CCN(Cc2cc3c(cc2O)CCC3)CC1,i,0.153,i,i,-15.5,i,i,i,i
Cc1cccc(N2CCN(C(=O)CCC(=O)N3CC(C)Oc4ccc(C)cc43)CC2C)c1 (stereo not drawn),i,.,i,i,-13.0,i,i,i,i
S=c1[nH]nc(-c2ccccc2)o1,i,-0.26,i,i,-4.1,i,.,.,.
CC1=NN(c2nc(-c3ccc(C)cc3)cs2)C(=O)C1N=Nc1ccc2ccccc2c1 (stereo not drawn),i,.,i,i,-2.4,i,.,.,.
